Assay results: ChEMBL document CHEMBL1156507, “The M18 aspartyl aminopeptidase of the human malaria parasite Plasmodium falciparum” (J Biol Chem, 2007)

Tested on: Plasmodium falciparum
Experiment: Binding affinity against recombinant Plasmodium falciparum D10 M18AAP at 1.83 mM
Procedure, shortened: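 Phosphonic/phosphinic amino-acid analogues and phosphinate dipeptides tested on rPfM18AAP in the fluorogenic assay: initial rate of H-Asp-NHMec hydrolysis (ex 370/em 460 nm) at pH 7.5, enzyme preincubated 30 min in 50 mM Tris-HCl; inhibited rates compared with an enzyme-plus-substrate control.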

Row | SMILES | Activity
1 | NC(CCC(=O)O)P(=O)(O)c1ccccc1 (centres undefined) | 20%

Tested on: not listed separately
Experiment: Binding affinity against recombinant Plasmodium falciparum D10 M18AAP
Procedure, shortened: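 Recombinant His6-tagged PfM18AAP was expressed in baculovirus-infected Sf9 cells and purified on Ni-NTA-agarose. Enzyme (60 nM) was preincubated 30 min in 50 mM Tris-HCl, pH 7.5, then added to the fluorogenic substrate H-Asp-NHMec. Initial hydrolysis rates were read by fluorescence (ex 370 nm, em 460 nm) with inhibitor present.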

Row | SMILES | Ki
2 | CC(CP(=O)(O)C(N)CC(=O)O)C(=O)O (centres undefined) | 183 µM
3 | NC(CC(=O)O)P(=O)(O)O (centres undefined) | 27 µM
4 | CC(CP(=O)(O)C(N)CCC(=O)O)C(=O)O (centres undefined) | 42.7 µM
5 | CP(=O)(O)C(N)CC(=O)O (centres undefined) | 395 µM
6 | NC(CCC(=O)O)P(=O)(O)c1ccccc1 (centres undefined) | > 2000 µM
7 | N[C@@H](CCC(=O)O)P(=O)(O)O | 0.34 µM
8 | NC(CCP(=O)(O)O)P(=O)(O)O (centres undefined) | 4.4 µM
9 | NC(CCCC(=O)O)P(=O)(O)O (centres undefined) | 105 µM
